ChEMBL document CHEMBL3351355, “Structure-affinity/activity relationships of 1,4-dioxa-spiro[4.5]decane based ligands at α1 and 5-HT1A receptors” (Eur J Med Chem, 2014)

Legend:
[1] = organism: Rattus norvegicus; experiment: Selectivity ratio of Kb for alpha1B adrenoceptor in Wistar rat spleen to Kb for alpha1A adrenoceptor in Wistar rat vas deferans; assay type: tissue-based
[2] = biological target: T1, Alpha-1D adrenergic receptor (Rattus norvegicus) (UniProt P23944); experiment: Antagonist activity at alpha1D adrenoceptor in Wistar rat thoracic aorta assessed as noradrenaline-induced contractions after 30 mins
T1 sequence (whole entry): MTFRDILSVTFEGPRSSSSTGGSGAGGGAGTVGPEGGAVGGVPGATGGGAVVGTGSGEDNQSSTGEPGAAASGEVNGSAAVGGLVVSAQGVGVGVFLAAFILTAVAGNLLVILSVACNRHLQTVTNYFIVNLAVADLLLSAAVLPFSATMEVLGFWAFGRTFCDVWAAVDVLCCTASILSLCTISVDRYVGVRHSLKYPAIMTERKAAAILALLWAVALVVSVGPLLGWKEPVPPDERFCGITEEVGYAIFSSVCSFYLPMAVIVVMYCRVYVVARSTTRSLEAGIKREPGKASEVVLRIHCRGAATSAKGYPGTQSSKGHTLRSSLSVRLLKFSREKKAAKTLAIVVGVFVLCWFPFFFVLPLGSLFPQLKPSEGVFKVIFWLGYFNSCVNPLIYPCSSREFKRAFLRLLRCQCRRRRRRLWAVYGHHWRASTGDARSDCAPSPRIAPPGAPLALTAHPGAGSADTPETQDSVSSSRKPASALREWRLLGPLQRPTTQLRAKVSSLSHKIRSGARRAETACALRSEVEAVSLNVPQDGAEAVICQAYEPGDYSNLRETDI

[3] = organism: Rattus norvegicus; experiment: Selectivity ratio of Kb for alpha1D adrenoceptor in Wistar rat thoracic aorta to Kb for alpha1B adrenoceptor in Wistar rat spleen; assay type: tissue-based
[4] = biological target: T2, Alpha-1A adrenergic receptor (Rattus norvegicus) (UniProt P43140); experiment: Antagonist activity at alpha1A adrenoceptor in Wistar rat vas deferans assessed as noradrenaline-induced contractions after 30 mins
T2 sequence (whole entry): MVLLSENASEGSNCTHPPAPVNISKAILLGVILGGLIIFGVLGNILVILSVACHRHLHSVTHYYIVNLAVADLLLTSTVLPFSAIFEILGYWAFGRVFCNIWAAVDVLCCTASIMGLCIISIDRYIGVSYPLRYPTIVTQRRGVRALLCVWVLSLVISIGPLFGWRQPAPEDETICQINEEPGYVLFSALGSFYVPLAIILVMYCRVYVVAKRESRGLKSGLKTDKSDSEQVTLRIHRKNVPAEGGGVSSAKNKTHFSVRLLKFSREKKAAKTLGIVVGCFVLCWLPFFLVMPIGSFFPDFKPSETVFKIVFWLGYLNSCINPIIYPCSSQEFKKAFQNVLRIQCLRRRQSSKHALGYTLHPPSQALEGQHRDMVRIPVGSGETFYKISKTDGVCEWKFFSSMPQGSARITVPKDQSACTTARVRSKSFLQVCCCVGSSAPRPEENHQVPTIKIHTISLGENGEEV

[5] = biological target: T3, Alpha-1D adrenergic receptor (Homo sapiens, UniProt P25100); experiment: Displacement of [3H]prazosin from human recombinant alpha1D adrenoceptor expressed in CHO cells after 30 mins by liquid scintillation counting; assay type: cell-based
T3 sequence (P25100 whole entry): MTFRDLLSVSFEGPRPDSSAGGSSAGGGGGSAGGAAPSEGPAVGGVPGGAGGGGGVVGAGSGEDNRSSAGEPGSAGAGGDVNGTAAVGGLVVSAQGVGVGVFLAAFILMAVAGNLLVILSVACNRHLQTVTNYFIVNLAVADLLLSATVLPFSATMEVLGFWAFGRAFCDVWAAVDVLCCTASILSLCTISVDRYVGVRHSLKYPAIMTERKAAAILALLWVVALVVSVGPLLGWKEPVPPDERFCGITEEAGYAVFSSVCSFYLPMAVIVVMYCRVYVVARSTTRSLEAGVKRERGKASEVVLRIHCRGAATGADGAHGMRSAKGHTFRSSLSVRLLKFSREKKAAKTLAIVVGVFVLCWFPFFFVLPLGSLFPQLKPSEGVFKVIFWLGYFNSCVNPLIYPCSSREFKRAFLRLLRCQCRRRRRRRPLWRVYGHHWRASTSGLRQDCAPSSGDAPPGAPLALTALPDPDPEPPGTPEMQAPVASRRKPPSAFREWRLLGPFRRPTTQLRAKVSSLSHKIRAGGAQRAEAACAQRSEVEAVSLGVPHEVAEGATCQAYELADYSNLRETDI
Summary of the method: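 CHO cells were stably transfected by electroporation with each human α1 subtype. Membranes (70 µg protein) were incubated in 50 mM Tris pH 7.4 with 0.1–0.4 nM [3H]prazosin and competitor (1 pM–1 µM) for 30 min at 25 °C. Nonspecific binding with 10 µM tamsulosin. Filtration and scintillation counting. pKi from 2–3 experiments in duplicate.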

[6] = biological target: T4, 5-hydroxytryptamine receptor 1A (Homo sapiens) (UniProt P08908); experiment: Agonist activity at human recombinant 5-HT1A receptor expressed in HeLa cells after 30 mins by [35S]GTPgammaS binding assay relative to control; assay type: functional, cell-based
T4 sequence (whole entry): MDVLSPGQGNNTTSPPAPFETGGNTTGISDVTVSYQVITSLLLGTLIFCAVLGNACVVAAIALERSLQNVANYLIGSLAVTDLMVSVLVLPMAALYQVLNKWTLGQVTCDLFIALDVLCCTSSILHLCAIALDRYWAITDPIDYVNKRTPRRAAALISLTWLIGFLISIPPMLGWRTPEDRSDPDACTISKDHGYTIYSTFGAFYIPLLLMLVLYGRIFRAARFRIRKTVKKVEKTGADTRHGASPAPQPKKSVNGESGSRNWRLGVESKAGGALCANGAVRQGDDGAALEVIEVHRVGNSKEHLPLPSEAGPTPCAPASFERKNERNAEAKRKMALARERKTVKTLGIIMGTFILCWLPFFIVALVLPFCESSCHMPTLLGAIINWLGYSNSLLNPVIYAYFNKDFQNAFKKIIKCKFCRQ
Summary of the method: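 HeLa membranes (50–70 µg protein) in 20 mM HEPES, 3 mM MgSO4, 120 mM NaCl, pH 7.4, preincubated 20 min at 30 °C with 30 µM GDP and drug (0.01 nM–10 µM), then 200 pM [35S]GTPγS added for 30 min at 30 °C. Nonspecific binding with 10 µM GTPγS. Filtration and scintillation counting. Data expressed as % increase over basal, 8-OH-DPAT maximum = 100%. Emax and pD2 derived.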

[7] = biological target: T4, 5-hydroxytryptamine receptor 1A (Homo sapiens); experiment: Agonist activity at human recombinant 5-HT1A receptor expressed in HeLa cells after 30 mins by [35S]GTPgammaS binding assay; assay type: functional, cell-based
Summary of the method: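 HeLa membranes expressing human 5-HT1A (50–70 µg protein) in 20 mM HEPES, 3 mM MgSO4, 120 mM NaCl pH 7.4 with 30 µM GDP; test drug 0.01 nM–10 µM, 20 min at 30 °C, then 200 pM [35S]GTPγS for 30 min at 30 °C. Nonspecific with 10 µM GTPγS; filtration and scintillation counting. Emax as % of maximal 8-OH-DPAT stimulation; pD2 = −log EC50.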

| SMILES | Ratio [1] | pKb [2] | Ratio [3] | pKb [4] | Ki [5] | Emax [6] | pD2 [7] |
| --- | --- | --- | --- | --- | --- | --- | --- |
| COc1ccccc1N1CCN(CC2COC3(CCN(C(=O)C(F)(F)F)CC3)O2)CC1 (configuration not stated) | 10.7 | 7.5 | 0.31 | 6.97 | 0.417 µM |  |  |
| COc1ccccc1N1CCN(CC2COC3(CCN(S(=O)(=O)c4ccc([N+](=O)[O-])cc4)CC3)O2)CC1 (configuration not stated) | 1.02 | 8.02 | 1.86 | 7.74 | 0.00575 µM | 37% | 7.65 |
| COc1ccccc1N1CCN(CC2COC3(CCN(S(=O)(=O)c4ccccc4)CC3)O2)CC1 (configuration not stated) | 2.88 | 7.05 | 0.13 | 7.48 | 0.0123 µM |  |  |
| COc1ccccc1N1CCN(CC2COC3(CCNCC3)O2)CC1 (configuration not stated) | 1.09 | 6.89 | 0.13 | 7.74 | 0.0372 µM |  |  |
| COc1ccccc1N1CCN(CC2COC3(CCN(C(=O)NC(C)(C)C)CC3)O2)CC1 (configuration not stated) | 0.61 | 6.53 | 0.13 | 7.63 | 0.0355 µM |  |  |
| COc1ccccc1N1CCN(CC2COC3(CCN(C(=O)c4ccco4)CC3)O2)CC1 (configuration not stated) | 1.82 | 7.38 | 0.49 | 7.43 | 0.0282 µM | 33% | 7.12 |
| COc1ccccc1N1CCN(CC2COC3(CCN(S(=O)(=O)c4cccc([N+](=O)[O-])c4)CC3)O2)CC1 (configuration not stated) | 1.48 | 7.98 | 0.69 | 7.97 | 0.000912 µM |  |  |
| COc1ccccc1N1CCN(CC2COC3(CCN(S(=O)(=O)c4ccc(C)cc4)CC3)O2)CC1 (configuration not stated) | 3.23 | 6.96 | 0.11 | 7.4 | 0.0107 µM | 28% | 7.33 |
| COc1ccccc1N1CCN(CC2COC3(CCN(C(=O)c4ccccc4)CC3)O2)CC1 (configuration not stated) | 3.02 | 7.45 | 0.18 | 7.71 | 0.0204 µM |  |  |
| COc1ccccc1N1CCN(CC2COC3(CCSCC3)O2)CC1 (configuration not stated) | 1.07 | 6.84 | 0.16 | 7.6 | 0.0148 µM | 36% | 7.48 |
| COc1ccccc1N1CCN(CC2COC3(CCN(c4ccccc4)CC3)O2)CC1 (configuration not stated) | 0.6 | 7.43 | 0.74 | 7.78 | 0.00813 µM | 42% | 7.14 |
| COc1ccccc1N1CCN(CC2COC3(CCN(C(=O)c4ccc(C(F)(F)F)cc4)CC3)O2)CC1 (configuration not stated) | 3.47 | 7.29 | 0.09 | 7.79 | 0.011 µM |  |  |
| COc1ccccc1N1CCN(CC2COC3(CCN(C(C)=O)CC3)O2)CC1 (configuration not stated) | 3.55 | 6.48 | 0.05 | 7.17 | 0.0891 µM |  |  |
| CCCCNC(=O)N1CCC2(CC1)OCC(CN1CCN(c3ccccc3OC)CC1)O2 (configuration not stated) | 1.04 | 7.29 | 0.77 | 7.38 | 0.0191 µM | 30% | 6.53 |
| COc1ccccc1N1CCN(CC2COC3(CCN(C(=O)Nc4ccccc4)CC3)O2)CC1 (configuration not stated) | 9.12 | 7.26 | 0.12 | 7.22 | 0.0132 µM | 28% | 7.22 |
| COc1ccccc1N1CCN(CC2COC3(CCN(C(=O)C4CCCN4)CC3)O2)CC1 (configuration not stated) | 2.69 | 6.71 | 0.07 | 7.43 | 0.0269 µM |  |  |
| COc1ccccc1N1CCN(CC2COC3(CCOCC3)O2)CC1 (configuration not stated) | 0.41 | 7.33 | 1.44 | 7.55 | 0.0251 µM | 31% | 6.82 |
| COc1ccccc1N1CCN(CC2COC3(CCCCC3)O2)CC1 (configuration not stated) | 0.87 | 7.88 | 14.4 | 6.78 | > 1 µM | 48% | 8.61 |
| COc1ccccc1N1CCN(CC2COC3(CCS(=O)(=O)CC3)O2)CC1 (configuration not stated) | 2.09 | 7.2 | 0.34 | 7.34 | 0.0513 µM |  |  |
| COc1ccccc1N1CCN(CC2COC3(CCN(S(=O)(=O)c4ccc(Cl)cc4)CC3)O2)CC1 (configuration not stated) | 1.32 | 7.37 | 1.02 | 7.24 | 0.00708 µM |  |  |
| COc1ccccc1N1CCN(CC2COC3(CCN(c4ccccn4)CC3)O2)CC1 (configuration not stated) | 1.7 | 6.87 | 0.1 | 7.63 | 0.0229 µM | 41% | 6.49 |
| COc1ccccc1N1CCN(CC2COC3(CCN(Cc4ccccc4)CC3)O2)CC1 (configuration not stated) | 0.29 | 8.6 | 26.3 | 7.72 | 0.00468 µM | 45% | 7.21 |
| COc1ccccc1N1CCN(CC2COC3(CCN(S(=O)(=O)c4cccs4)CC3)O2)CC1 (configuration not stated) | 3.89 | 7.27 | 0.16 | 7.46 | 0.00977 µM |  |  |
| COc1ccccc1N1CCN(CC2COC3(CCN(S(C)(=O)=O)CC3)O2)CC1 (configuration not stated) | 1.12 | 7.18 | 0.52 | 7.41 | 0.0234 µM |  |  |
| COc1ccccc1N1CCN(CC2COC3(CCN(S(=O)(=O)c4ccc(OC(F)(F)F)cc4)CC3)O2)CC1 (configuration not stated) | 5.75 | 7.37 | 0.42 | 6.98 | 0.0263 µM |  |  |
